Test results taken from ChEMBL document CHEMBL5096186, “Design, Synthesis, and Biological Evaluation of Novel Pyrimido[4,5-b]indole Derivatives Against Gram-Negative Multidrug-Resistant Pathogens” (J Med Chem, 2021).
≈ marks a conversion by molar mass, not a printed value.

Experiments:
Staphylococcus aureus [1] = assay: Antibacterial activity against methicillin-resistant Staphylococcus aureus strains 15 1 to 4 assessed as reduction in bacterial growth incubated for 18 to 20 hrs by CLSI based microdilution method; assay type: functional; settings: time 18-20 hrs
Summary of the method: (§1)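 Broth microdilution per CLSI. Compounds dissolved in DMSO (levofloxacin and meropenem in water) as 64 μg/mL stock, then serial twofold dilutions in broth giving 64 to 0.008 μg/mL. […] Clinical isolates tested as several strains per group; racemic GP-1 served as positive control; values given as MIC ranges.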

Staphylococcus aureus [2] = assay: Antibacterial activity against methicillin-sensitive Staphylococcus aureus strains 15 1 to 4 assessed as reduction in bacterial growth incubated for 18 to 20 hrs by CLSI based microdilution method; assay type: functional; settings: time 18-20 hrs; summary of the method: as §1
[3] = tested on: Staphylococcus epidermidis; assay: Antibacterial activity against methicillin-sensitive Staphylococcus epidermidis strains 15 1 to 4 assessed as reduction in bacterial growth incubated for 18 to 20 hrs by CLSI based microdilution method; assay type: functional; settings: time 18-20 hrs; summary of the method: as §1
Escherichia coli [4] = assay: Antibacterial activity against ESBL-producing Escherichia coli ATCC 35218 strains 15 1 to 3 assessed as reduction in bacterial growth incubated for 18 to 20 hrs by CLSI based microdilution method; assay type: functional; settings: time 18-20 hrs
Summary of the method: (§2)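 CLSI broth microdilution. Compounds in DMSO (levofloxacin and meropenem in water), serial twofold dilutions in broth, 64 to 0.008 μg/mL. […] Results reported as MIC ranges across strains.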

Escherichia coli [5] = assay: Antibacterial activity against Escherichia coli ATCC 35218 strains 15 1 to 3 assessed as reduction in bacterial growth incubated for 18 to 20 hrs by CLSI based microdilution method; assay type: functional; settings: time 18-20 hrs; summary of the method: as §2
Pseudomonas aeruginosa = assay: Antibacterial activity against multidrug resistant Pseudomonas aeruginosa strains 15 1 to 3 assessed as reduction in bacterial growth incubated for 18 to 20 hrs by CLSI based microdilution method; assay type: functional; settings: time 18-20 hrs; summary of the method: as §1
[6] = biological target: hERG (KCNH2) potassium channel (Homo sapiens, UniProt Q12809); assay: Inhibition of hERG potassium channel assessed as maximum inhibition rate at 40 uM at -80 mV holding potential incubated for 120 seconds by whole cell-automated voltage clamp analysis assay relative to control; assay type: toxicity; settings: time 120 sec
Summary of the method: (§3)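 Automated whole-cell patch clamp, holding potential −80 mV. Voltage protocol applied every 20 s. Baseline set with external solution containing 0.1% DMSO and stabilised 3 min. Compound applied until steady state, at least 3 min, then washout. Maximum tested concentration 40 μM, or 3 μM for cisapride as positive control.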

[7] = biological target: Voltage-gated inwardly rectifying potassium channel KCNH2 (Homo sapiens, UniProt Q12809); assay: Inhibition of hERG potassium channel assessed as […] at -80 mV holding potential incubated for 120 seconds by whole cell-automated voltage clamp analysis assay; assay type: toxicity; summary of the method: as §3
Sequence of Voltage-gated inwardly rectifying potassium channel KCNH2 (Q12809 whole entry): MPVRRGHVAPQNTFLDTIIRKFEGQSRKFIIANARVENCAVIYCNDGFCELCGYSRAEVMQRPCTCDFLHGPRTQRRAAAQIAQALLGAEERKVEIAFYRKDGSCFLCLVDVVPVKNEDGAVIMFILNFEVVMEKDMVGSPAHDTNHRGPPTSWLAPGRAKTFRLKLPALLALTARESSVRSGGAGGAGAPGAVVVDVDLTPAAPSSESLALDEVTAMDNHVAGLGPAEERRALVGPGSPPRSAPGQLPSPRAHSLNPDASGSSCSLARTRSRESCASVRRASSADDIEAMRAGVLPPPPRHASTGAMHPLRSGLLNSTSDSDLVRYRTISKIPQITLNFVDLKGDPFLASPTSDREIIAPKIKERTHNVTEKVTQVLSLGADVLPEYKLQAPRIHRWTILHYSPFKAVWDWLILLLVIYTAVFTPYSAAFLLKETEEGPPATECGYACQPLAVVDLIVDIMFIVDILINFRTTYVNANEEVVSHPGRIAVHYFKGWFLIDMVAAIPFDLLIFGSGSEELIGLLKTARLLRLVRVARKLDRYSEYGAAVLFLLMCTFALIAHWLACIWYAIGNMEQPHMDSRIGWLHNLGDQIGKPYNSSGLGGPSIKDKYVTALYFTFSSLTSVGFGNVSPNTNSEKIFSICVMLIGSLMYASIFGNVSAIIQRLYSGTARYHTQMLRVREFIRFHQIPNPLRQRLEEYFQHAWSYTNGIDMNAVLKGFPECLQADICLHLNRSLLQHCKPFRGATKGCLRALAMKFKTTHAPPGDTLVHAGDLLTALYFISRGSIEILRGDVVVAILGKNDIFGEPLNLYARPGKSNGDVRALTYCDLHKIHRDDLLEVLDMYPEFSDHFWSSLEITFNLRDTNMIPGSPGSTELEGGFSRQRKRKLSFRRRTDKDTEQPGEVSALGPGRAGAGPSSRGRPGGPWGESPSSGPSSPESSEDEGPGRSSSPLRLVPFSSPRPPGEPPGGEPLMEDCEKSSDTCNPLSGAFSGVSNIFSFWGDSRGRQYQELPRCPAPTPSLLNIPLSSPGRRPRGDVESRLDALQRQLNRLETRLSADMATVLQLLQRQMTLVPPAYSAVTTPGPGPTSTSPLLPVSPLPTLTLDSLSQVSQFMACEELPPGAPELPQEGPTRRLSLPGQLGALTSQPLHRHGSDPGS

Sequence of hERG (KCNH2) potassium channel (Q12809 whole entry): as above

Row | Structure (SMILES) | MIC (Staphylococcus aureus [1]) | MIC (Staphylococcus aureus [2]) | MIC [3] | MIC (Escherichia coli [4]) | MIC (Escherichia coli [5]) | MIC (Pseudomonas aeruginosa) | inhibition at 2 min, 40 µM [6] | IC50 [7]
1 | CNc1cc(F)cc2c1[nH]c1nc(Oc3cnc(C)nc3)nc(N3CCC(=C(F)CN)CC3)c12 | 0.015 mg/L (≈ 0.0322 µM) | 0.015 mg/L (≈ 0.0322 µM) | < 0.008 mg/L | 0.5 mg/L (≈ 1.07 µM) | 0.06 mg/L (≈ 0.129 µM) | > 8 mg/L | 70.4% | 18.4 µM
2 | CNc1cc(F)cc2c1[nH]c1nc(Oc3cnc(C)nc3)nc(N3CC(=C(Cl)CN)C3)c12 |  | < 0.008 mg/L | < 0.008 mg/L | 1 mg/L (≈ 2.2 µM) | 0.25 mg/L (≈ 0.55 µM) | 8 mg/L (≈ 17.6 µM) | 34.3% | > 40 µM
3 | CNc1cc(F)cc2c1[nH]c1nc(Oc3cnc(C)nc3)nc(N3CC(=C(CO)C(C)C)C3)c12 | < 0.03 mg/L | < 0.008 mg/L | < 0.03 mg/L | 0.5 mg/L (≈ 1.08 µM) | 0.125 mg/L (≈ 0.27 µM) | ≥ 64 mg/L |  | 
4 | CNc1cc(F)cc2c1[nH]c1nc(Oc3cnc(C)nc3)nc(N3CC(=CC(C)O)C3)c12 (stereo unspecified) |  | < 0.008 mg/L | < 0.008 mg/L | 0.5 mg/L (≈ 1.15 µM) | 0.125 mg/L (≈ 0.287 µM) | > 16 mg/L |  | 
5 | CCC(CN)=C1CN(c2nc(Sc3cnc(C)nc3)nc3[nH]c4c(NC)cc(F)cc4c23)C1 | < 0.008 mg/L | 0.008 mg/L (≈ 0.0172 µM) | < 0.008 mg/L | 1 mg/L (≈ 2.15 µM) | 0.5 mg/L (≈ 1.08 µM) | > 16 mg/L |  | 
6 | CNc1cc(F)cc2c1[nH]c1nc(Oc3cnc(C)nc3)nc(N3CC(=C(C)CN)C3)c12 |  | < 0.008 mg/L | < 0.008 mg/L | 2 mg/L (≈ 4.6 µM) | 0.06 mg/L (≈ 0.138 µM) | > 4 mg/L | 4.8% | > 40 µM
7 | CCC(CO)=C1CN(c2nc(Oc3cnc4ccnn4c3)nc3[nH]c4c(NC)cc(F)cc4c23)C1 |  |  |  | 0.25 mg/L (≈ 0.527 µM) | 0.25 mg/L (≈ 0.527 µM) |  |  | 
8 | CCC(CO)=C1CN(c2nc(C(=O)Nc3cnc(C)nc3)nc3[nH]c4c(NC)cc(F)cc4c23)C1 |  |  |  | > 64 mg/L | > 64 mg/L |  |  | 
9 | CCC(CN)=C1CN(c2nc(Oc3cnc(C)nc3)nc3[nH]c4c(NC)cc(F)c(F)c4c23)C1 | 0.25 mg/L (≈ 0.536 µM) | 0.25 mg/L (≈ 0.536 µM) | < 0.03 mg/L | 64 mg/L (≈ 137 µM) | 0.5 mg/L (≈ 1.07 µM) | > 64 mg/L |  | 
10 | CCC(CN)=C1CN(c2nc(Oc3cnc(C4CC4)nc3)nc3[nH]c4c(NC)cc(F)cc4c23)C1 |  | < 0.008 mg/L | < 0.008 mg/L | 0.03 mg/L (≈ 0.0632 µM) | 0.015 mg/L (≈ 0.0316 µM) | 0.5 mg/L (≈ 1.05 µM) | 62% | 23.4 µM
11 | CNc1cc(F)cc2c1[nH]c1nc(Oc3cnc(C)nc3)nc(N3CC(=C(Br)CN)C3)c12 |  | < 0.008 mg/L | < 0.008 mg/L | 0.06 mg/L (≈ 0.12 µM) | 0.015 mg/L (≈ 0.03 µM) | 2 mg/L (≈ 4.01 µM) |  | 
12 | CCC(CN)=C1CN(c2nc(NS(C)(=O)=O)nc3[nH]c4c(NC)cc(F)cc4c23)C1 |  | > 16 mg/L | > 16 mg/L | > 16 mg/L | > 16 mg/L | > 16 mg/L |  | 
